Test results taken from PMC11564564 (Scientific Reports, 2024).
In brackets after ≈: the same amount, converted by molar mass.

Columns and labels:
[1] = system: human red blood cells; test: Hemolytic; type: cell-based; conditions: Erythrocyte, 1 h, read-out: IC50, Human RBC's
Summary of the method: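 Blood from a healthy donor was collected in EDTA. RBCs were pelleted at 14,000 rpm for 5 min, and 200 µL of pellet was resuspended in 9.8 mL PBS, pH 7.2. 100 µL suspension plus 100 µL test solution (200–1 µg/mL) were incubated 1 h at 35 °C, then spun at 10,000 rpm for 10 min. Supernatant haemoglobin was read at 540 nm. Triton X-100 and PBS defined 100% and 0% hemolysis.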

[2] = system: ESBL-producing strains (E. coli, K. pneumoniae, and P. aeruginosa); test: MIC, summary across ESBL-producing strains; type: cell-based
Summary of the method: (§1)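 MIC was set by serial dilution of test compound, with three replicates per concentration. Strains were clinical E. coli, K. pneumoniae and P. aeruginosa isolates, identified biochemically and confirmed as ESBL producers by double disc synergy test (ceftazidime and cefotaxime discs 20 mm from amoxicillin/clavulanate on Mueller Hinton agar, 37 °C, 18–20 h).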

[3] = Brine shrimp lethality; conditions: Artemia salina (brine shrimp), in vivo
Summary of the method: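 Artemia salina eggs were hatched for 24 h in aerated, lit salt water (27 g table salt per 3 L). Ten nauplii went into each tube with test compound at 1–200 µg/mL in 300 µL total. After 24 h, survivors were counted under a magnifier and percent mortality calculated. IC50 came from Finney analysis.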

[4] = Solubility in DMSO; type: physicochemical
[5] = system: ESBL-producing P. aeruginosa; test: MIC by serial dilution, ESBL P. aeruginosa; type: cell-based; conditions: Pseudomonas aeruginosa, read-out: Minimum inhibitory concentration (MIC), P. aeruginosa
Summary of the method: (§2)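 Bacterial isolates were confirmed ESBL-positive by double disc synergy test. For that test, a 0.5 McFarland suspension was swabbed onto Mueller Hinton agar, and ceftazidime and cefotaxime (30 μg) discs were placed 20 mm from an amoxicillin/clavulanate (30 μg) disc. Plates were incubated at 37 °C for 18-20 h, and an enhanced zone indicated ESBL. Test compounds were dissolved in appropriate solvents, and MIC was determined by serial dilution, three replicates per concentration.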

[6] = system: ESBL-producing E. coli; test: MIC by serial dilution, ESBL E. coli; type: cell-based; conditions: Escherichia coli, read-out: Minimum inhibitory concentration (MIC), E. coli
Summary of the method: as §1

[7] = system: ESBL-producing K. pneumoniae; test: MIC by serial dilution, ESBL K. pneumoniae; type: cell-based; conditions: Klebsiella pneumoniae, read-out: Minimum inhibitory concentration (MIC), K. pneumoniae
Summary of the method: as §2

[8] = system: tuberculosis; conditions: cited from earlier work

Row | Structure (SMILES) | IC50 [1] | MIC [2] | IC50 at 24 h [3] | Solubility in DMSO [4] | MIC [5] | MIC [6] | MIC [7] | MIC, antituberculosis activity [8]
1 | COc1cc(C=Nc2ccc([N+](=O)[O-])cc2)ccc1O [SB-1, 2-Methoxy-4-((4-nitrophenylimino)methyl)phenol] | > 200 µg/mL | 125 µg/mL (≈ 459 µM) | 50.5 µg/mL (≈ 185 µM) | Soluble in DMSO | 125 µg/mL (≈ 459 µM) | 125 µg/mL (≈ 459 µM) | 125 µg/mL (≈ 459 µM) | –
2 | COc1cc(C=Nc2ccccc2Br)ccc1O [SB-2, 4-((2-Bromophenylimino)methyl)-2-methoxyphenol] | – | 250 µg/mL (≈ 817 µM) | – | Soluble in DMSO | 250 µg/mL (≈ 817 µM) | 250 µg/mL (≈ 817 µM) | 250 µg/mL (≈ 817 µM) | –
3 | COc1cc(C=Nc2ccc(C)cc2Cl)ccc1O [SB-3, 4-((2-Chloro-4-methylphenylimino)methyl)-2-methoxyphenol] | > 200 µg/mL | 125 µg/mL (≈ 453 µM) | – | Soluble in DMSO | 125 µg/mL (≈ 453 µM) | 125 µg/mL (≈ 453 µM) | 125 µg/mL (≈ 453 µM) | –
4 | COc1cc(C=Nc2cccc(O)c2)ccc1O [SB-4, 4-((3-Hydroxyphenylimino)methyl)-2-methoxyphenol] | – | 125 µg/mL (≈ 514 µM) | – | Soluble in DMSO | 125 µg/mL (≈ 514 µM) | 125 µg/mL (≈ 514 µM) | 125 µg/mL (≈ 514 µM) | –
5 | COc1cc(C=Nc2ccc(Cl)cc2Cl)ccc1O [SB-5, 4-((2,4-Dichlorophenylimino)methyl)-2-methoxyphenol] | > 200 µg/mL | 125 µg/mL (≈ 422 µM) | 45.7 µg/mL (≈ 154 µM) | Soluble in DMSO | 125 µg/mL (≈ 422 µM) | 125 µg/mL (≈ 422 µM) | 125 µg/mL (≈ 422 µM) | –
6 | [H]/N=C(/N)N[C@H]1[C@H](O)[C@@H](O)[C@H](O[C@@H]2O[C@@H](C)[C@](O)(C=O)[C@H]2O[C@@H]2O[C@@H](CO)[C@H](O)[C@@H](O)[C@@H]2NC)[C@@H](N/C(N)=N\[H])[C@@H]1O [streptomycin] | – | – | – | – | – | – | – | 10.7 µM (≈ 6.22 µg/mL)
